The target of test [1] is T1, Monoacylglycerol lipase ABHD6 (Homo sapiens, UniProt Q9BV23).
T1 sequence (Q9BV23 whole entry): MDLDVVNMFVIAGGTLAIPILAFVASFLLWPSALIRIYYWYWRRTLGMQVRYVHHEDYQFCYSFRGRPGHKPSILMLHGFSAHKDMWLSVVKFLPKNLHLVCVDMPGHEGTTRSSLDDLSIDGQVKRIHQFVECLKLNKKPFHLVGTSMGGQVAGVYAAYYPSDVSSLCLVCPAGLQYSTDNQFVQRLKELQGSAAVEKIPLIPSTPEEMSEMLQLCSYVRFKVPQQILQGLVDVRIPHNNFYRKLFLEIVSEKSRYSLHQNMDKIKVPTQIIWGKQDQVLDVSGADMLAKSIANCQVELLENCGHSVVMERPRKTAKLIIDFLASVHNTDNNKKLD
In words: Inhibition of human ABHD6 expressed in HEK293 cells using [3H]2-OG as substrate preincubated for 30 mins followed by substrate addition and measured after 5 mins by liquid scintillation spectroscopy. The class given is cell-based. The procedure, abridged:
(§1)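 Homogenate (40 µg) of HEK293 cells stably transfected with human ABHD6 or ABHD12, preincubated with compound 30 min at 37 °C in […], 0.1% BSA, pH 7.6. 2-OG 10 µM added for 5 min at 37 °C. Stopped with CHCl3:MeOH; aqueous tritium counted; blanks and nontransfected HEK293 hydrolysis subtracted. Screening at 10 µM.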

Test [2] addresses T2, Lysophosphatidylserine lipase ABHD12 (Homo sapiens, UniProt Q8N2K0).
T2 sequence (Q8N2K0 whole entry): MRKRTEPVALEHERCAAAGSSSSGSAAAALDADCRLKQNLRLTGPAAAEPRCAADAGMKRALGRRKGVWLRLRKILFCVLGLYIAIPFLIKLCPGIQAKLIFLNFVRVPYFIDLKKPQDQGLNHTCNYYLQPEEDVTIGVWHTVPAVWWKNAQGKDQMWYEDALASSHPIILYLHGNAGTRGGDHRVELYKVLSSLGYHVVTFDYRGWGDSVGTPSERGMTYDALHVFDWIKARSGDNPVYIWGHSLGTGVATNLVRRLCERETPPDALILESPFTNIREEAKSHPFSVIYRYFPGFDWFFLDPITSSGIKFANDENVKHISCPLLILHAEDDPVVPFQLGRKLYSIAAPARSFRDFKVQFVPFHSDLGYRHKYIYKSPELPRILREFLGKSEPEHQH
In words: Inhibition of human ABHD12 expressed in HEK293 cells using [3H]2-OG as substrate preincubated for 30 mins followed by substrate addition and measured after 5 mins by liquid scintillation spectroscopy. The class given is cell-based. The procedure, abridged: as §1

Test [3] concerns the target T3, Monoglyceride lipase (Mus musculus) (UniProt O35678).
T3 sequence (whole entry): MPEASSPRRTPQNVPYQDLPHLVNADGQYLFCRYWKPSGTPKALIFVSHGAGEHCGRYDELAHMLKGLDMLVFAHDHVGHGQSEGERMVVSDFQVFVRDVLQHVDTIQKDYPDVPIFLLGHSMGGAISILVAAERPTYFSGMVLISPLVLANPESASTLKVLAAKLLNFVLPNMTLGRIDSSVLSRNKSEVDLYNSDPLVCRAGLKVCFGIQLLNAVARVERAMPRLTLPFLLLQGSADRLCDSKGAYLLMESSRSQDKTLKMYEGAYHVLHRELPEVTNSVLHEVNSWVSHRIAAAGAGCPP
In words: Inhibition of MAGL in mouse brain membrane at 10 uM preincubated for 25 mins followed by TAMRA-FP labeling addition and measured after 5 mins by competitive ABPP based analysis. The class given is cell membranes. The following applies: time 30.0 min. The procedure, abridged: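 Mouse brain membranes, 4 mg/mL in PBS, preincubated 25 min at 25 °C with compound at 10 µM or a range of concentrations. Labelled 5 min with TAMRA-FP at 125 nM final. Proteins resolved on 11% SDS-PAGE and scanned for fluorescence.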

In test [4] the test system is MDA-MB-231. In words: Antiproliferative activity against human MDA-MB-231 cells as reduction in cell growth measured after 96 hrs by Celltiter-glo luminescent assay. The class given is functional, cell-based. The following applies: MDA-MB-231, 96 h. The procedure, abridged: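 Cell lines kept at 37 °C, 5% CO2; 5 × 10^2 cells per well, compound added the day after seeding at 200 to 0.02 µM. Viability read after 96 h by CellTiter-Glo luminescence. IC50 from logistic dose-response curves, in triplicate; error bars are SD.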
Background: Cellular ATP, detected with luciferase, serves as a proxy for viable cell number.

The target in test [5] is Cannabinoid receptor 2 (Homo sapiens, UniProt P34972). In words: Displacement of [3H]CP55940 from human CB2 receptor incubated for 90 mins by radioligand binding assay. The procedure, abridged:
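Membranes expressing hCB1 or hCB2 in 50 mM Tris-HCl, 2.5 mM EDTA, 5 mM MgCl2, 0.5% BSA, pH 7.4, incubated with compound and 0.5 nM [3H]CP55,940 for 90 min at 30 °C. Nonspecific binding with 10 µM […]; filtered and counted. Screening at 10 µM; two experiments in triplicate.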
(Displacement assays read how much labelled ligand stays bound in the presence of the test substance.)

Test [6] has as its target T4, Fatty-acid amide hydrolase 1 (Homo sapiens) (UniProt O00519).
T4 sequence (whole entry): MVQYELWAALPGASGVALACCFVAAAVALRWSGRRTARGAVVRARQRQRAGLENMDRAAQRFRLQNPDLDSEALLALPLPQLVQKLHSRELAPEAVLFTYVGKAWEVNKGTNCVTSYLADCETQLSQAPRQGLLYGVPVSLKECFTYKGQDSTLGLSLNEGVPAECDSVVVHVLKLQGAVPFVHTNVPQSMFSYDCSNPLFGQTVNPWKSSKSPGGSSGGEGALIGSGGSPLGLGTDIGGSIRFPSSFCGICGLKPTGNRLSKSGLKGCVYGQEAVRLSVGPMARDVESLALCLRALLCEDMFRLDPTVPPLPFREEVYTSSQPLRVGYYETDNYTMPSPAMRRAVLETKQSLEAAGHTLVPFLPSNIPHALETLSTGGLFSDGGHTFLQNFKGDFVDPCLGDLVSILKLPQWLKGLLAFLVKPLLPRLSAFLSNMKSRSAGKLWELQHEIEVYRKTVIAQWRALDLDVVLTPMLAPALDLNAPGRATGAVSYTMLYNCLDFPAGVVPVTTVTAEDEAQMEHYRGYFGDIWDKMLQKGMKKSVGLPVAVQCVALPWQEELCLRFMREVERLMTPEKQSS
Briefly: Inhibition of FAAH in human U937 cells assessed as reduction in [3H]ethanolamine formation using [ethanolamine-1-3H]AEA as substrate at 10 uM incubated for 15 mins by liquid scintillation spectroscopy. The following applies: U-937. The class given is cell-based. The procedure, abridged: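 Intact U937 cells (1.0 × 10^6) in Tris-HCl 10 mM, EDTA 1 mM, 0.1% BSA, pH 8, given compound at 37 °C. Then 15 min at 37 °C with shaking. MAGL: 10 µM 2-OG plus 0.5 nM [3H]2-OG. FAAH: 1 µM AEA plus 2 nM [3H]AEA. Aqueous-phase tritium counted; three experiments in triplicate.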

Calls of active or inactive are those of the source. The rule behind the calls is not given here.

Cannabinoid receptor 2, sequence (P34972 whole entry): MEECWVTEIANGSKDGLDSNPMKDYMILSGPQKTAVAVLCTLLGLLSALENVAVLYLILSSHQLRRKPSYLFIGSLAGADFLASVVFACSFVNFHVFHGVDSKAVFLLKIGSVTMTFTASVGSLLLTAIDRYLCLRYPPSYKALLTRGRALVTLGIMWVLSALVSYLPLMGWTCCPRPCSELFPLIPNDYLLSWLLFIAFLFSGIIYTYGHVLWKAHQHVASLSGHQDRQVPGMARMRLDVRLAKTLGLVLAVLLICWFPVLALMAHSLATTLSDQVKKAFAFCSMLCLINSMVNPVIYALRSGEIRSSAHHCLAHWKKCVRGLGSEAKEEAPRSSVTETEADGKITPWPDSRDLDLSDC

In general, IC50 refers to the concentration needed to halve the response being measured. A high value points to lower potency. What is called inhibition is how much of the control response was suppressed. As to `O=C(c1ccc(Sc2ccccc2)cc1)C1CCN(C(=O)c2cc(O)c(F)cc2F)CC1`, the IC50 in test [1] was above 10 µM; in test [2] it was above 10 µM; in test [4] it was 63 µM; in test [5], above 10 µM. Also, in test [3], the inhibition result was “Active”. The inhibition in test [6] was determined as 22%.
For the compound `O=C(c1ccc(Cc2ccccc2)cc1)C1CCN(C(=O)c2cc(O)c(F)cc2F)CC1`, the IC50 is above 10 µM in test [1], above 10 µM in test [2], 65 µM in test [4] and above 10 µM in test [5]. Also, the inhibition result in test [3] is “Active”. Further, the inhibition in test [6] stood at 21%.
In the case of `O=C(c1ccc(Cc2ccccc2)cc1)C1CCN(C(=O)c2cc(O)ccc2F)CC1`, the IC50 was above 10 µM in test [1], above 10 µM in test [2], 25 µM in test [4] and above 10 µM in test [5]. The inhibition result in test [3] was “Active”. The inhibition in test [6] is below 10%.
Consider `O=C(c1ccc(Sc2ccccc2)cc1)C1CCN(C(=O)c2cc(O)ccc2F)CC1`, for which the 50% inhibitory concentration (IC50) was above 10 µM in test [1], above 10 µM in test [2], 43 µM in test [4] and above 10 µM in test [5]. For the same compound, the inhibition result in test [3] was “Active”. In addition, in test [6], the inhibition is below 10%.

(Values after ChEMBL document CHEMBL4732057, “Design, synthesis and biological evaluation of second-generation benzoylpiperidine derivatives as reversible monoacylglycerol lipase (MAGL) inhibitors” (Eur J Med Chem, 2021).)
